Bioassay records deposited in PubChem BioAssay by Broad Institute.
Cneo AK release – causes C. neoformans cell lysis; adenylate kinase release luminescence, 4 h; normalised: neutral wells 0, clomiphene wells 100; lysis activity, % at 15 µM; hit rate 0.2% among 360,000;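 active means mean lysis activity across replicates of at least 80%, whatever share of replicates individually reach that level; inactive means mean lysis activity below 80%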
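Assay system: log-phase C. neoformans yeast / Quantity: yeast cell density of 5 × 10^6 cells/mL / Medium: fresh YPD growth medium / Compound: single dose / Timing: static 4 h at 37 °C with compound, 1 h detection / Measured by: adenylate kinase release luminescence / Read-out: lysis from increased AK signal / Benchmarks: Clomiphene as positive lysis control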
S100A4 inh HTS – inhibitors of human S100A4 binding to myosin IIA peptide; P26447; S100A4/TAMRA-MyoIIA peptide fluorescence polarization; inhibition, % at 10.7 µM; hit rate 0.14% among 360,000;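 active means mean inhibition of at least 70% across replicates, with every replicate also reaching that level; inconclusive means mean inhibition reaches 70% but some replicates fall short; inactive means mean inhibition below 70%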
Target sequence (P26447 whole entry, looked up): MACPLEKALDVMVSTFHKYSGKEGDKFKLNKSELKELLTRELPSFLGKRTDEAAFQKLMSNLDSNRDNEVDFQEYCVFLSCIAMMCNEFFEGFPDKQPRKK
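Assay system: human S100A4 monomer with TAMRA-labelled myosin IIA peptide / Buffer or medium: Calcium-containing HEPES buffer, pH 7.2 / Reagent: TAMRA-labelled myosin IIA heavy-chain peptide probe, 5 nM / Compound: one dose per compound / Timing: polarization read 5 min after assay mix addition, stable 5–60 min / Benchmarks: neutral control DMSO, positive control TFP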
Ecoli rRNA inh – inhibits bacterial ribosomal RNA function over humanized ribosomes; E. coli WT GFP vs humanized-ribosome RFP mutants, fluorescence, 24 h; stronger effect = lower value; DMSO median 0, no signal -100; GFP signal change (wild-type ribosome), % (no concentration beside the values); hit rate 1.6% among 350,000;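 active means significant combined selectivity score with lowered wild-type GFP, culture density cut under 30%, mutant RFP and density less affected; inactive means any of these conditions unmet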
PGC1a acetyl inh – PGC1a acetylation modulation, inhibitor mode; U2OS PGC1a acetylation, AlphaScreen anti-acetyl-lysine; with virally co-expressed GCN5 acetyltransferase; hit rate 0.17% among 350,000; inhibition, % at 15.6 µM;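 active means every replicate shows inhibition of at least 40%; inconclusive means mean inhibition at least 40% but some replicate below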;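 further: 0% = neutral control wells and 100% = positive control wells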
C2C12 statin – suppressors of simvastatin-induced myotoxicity in C2C12 myotubes; ATP luminescence, 48 h; scaled: DMSO 0, geranylgeraniol control 100; rescue of ATP level, % at 7.49 µM; hit rate 0.78% among 330,000; AID 602340;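 active means mean ATP rescue above about 67%, or every replicate alone reaching that limit, limit read from the data, passing the limit was not always enough; inconclusive means no clear call, values can overlap the other calls; inactive means mean under the limit and some replicate under it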;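 further: myotubes were challenged with 10 µM simvastatin during compound exposure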
SIRT5 block – sirtuin-5 (human) deacylase inhibition; inhibition, % at 15 µM; Purified SirT5, succinyl-peptide AMC, trypsin-coupled fluorescence; Q9NXA8; hit rate 1.1% among 330,000; in the data active means inhibition above about 15%; inconclusive means no clear call, values can overlap the other calls
Target sequence (Q9NXA8 whole entry, looked up): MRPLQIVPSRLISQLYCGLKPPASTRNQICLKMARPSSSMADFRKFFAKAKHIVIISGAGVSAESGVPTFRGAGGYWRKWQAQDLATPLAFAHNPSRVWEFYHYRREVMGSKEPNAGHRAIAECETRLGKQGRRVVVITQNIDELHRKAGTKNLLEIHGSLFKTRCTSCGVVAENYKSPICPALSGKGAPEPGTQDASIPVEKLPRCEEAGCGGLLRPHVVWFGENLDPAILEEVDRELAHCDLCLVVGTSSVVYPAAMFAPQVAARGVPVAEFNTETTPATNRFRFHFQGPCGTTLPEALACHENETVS
The depositor's hits bear a star; ? = inconclusive; nt = not tested or not shown; ! = not confirmed by another sample. In the library only some 3% were active in any assay of this set; here they are far more common.

SMILES	Cneo AK release	S100A4 inh HTS	Ecoli rRNA inh	PGC1a acetyl inh	C2C12 statin	SIRT5 block
O=C(Cn1[nH]c(=O)c2ccccc2c1=O)OCC(=O)c1ccc(F)cc1	nt	-4.0	0.9	nt	1.4	15.7*
CCN(CC)CCCNC(=O)c1ccc(CS(=O)(=O)c2ccccc2OC)o1	-0.3	-4.0	12.1	1.7	-0.3	-1.6
CC(=O)N1CC(=O)N2[C@H](CO)[C@@H](c3ccc(-c4ccc(C#N)cc4)cc3)[C@H]2C1	nt	129.1*	0.5	7.3	nt	3.2
CC(=O)N(C)C[C@H]1Oc2cc(-c3ccccc3F)ccc2S(=O)(=O)N([C@@H](C)CO)C[C@H]1C	-4.4	0.9	-6.6	4.2	-0.7	-0.8
C[C@H]1CN([C@@H](C)CO)S(=O)(=O)c2ccc(/C=C/c3ccccc3)cc2O[C@@H]1CN(C)Cc1ccccc1	8.2	5.0	-0.6	-3.1	-21.0	21.6*
COc1ccc(C2c3cc(OC)c(OC)cc3CC3C(=O)OCC32)cc1OC (stereo not drawn)	0.3	-3.7	7.8	7.1	95.9*	nt
CC(C)CC(=O)/C(=C/c1ccc(N(C)C)cc1)n1cncn1	1.1	3.8	1.8	-1.1	-7.4	6.2
C[C@H](CO)N1C[C@H](C)[C@@H](CN(C)Cc2ccc3c(c2)OCO3)Oc2c(NS(=O)(=O)c3ccc(F)cc3)cccc2C1=O	-2.7	-8.3	-5.4	2.7	-2.0	-3.8
Cc1ccc(NC(=O)C2CCN(c3cnccn3)CC2)cc1	nt	9.8	2.0	6.4	nt	-2.7
C[C@@H]1CN([C@@H](C)CO)C(=O)c2cc(NC(=O)Cc3cn(C)c4ccccc34)ccc2O[C@@H]1CN(C)Cc1ccc(Oc2ccccc2)cc1	3.6	10.5	2.7	-14.8	nt	19.0*
C[C@H]1CN([C@@H](C)CO)S(=O)(=O)c2ccc(Br)cc2O[C@@H]1CN(C)S(=O)(=O)c1ccccc1F	93.7*!	4.6	-12.9	-64.4	38.0	-0.2
C[C@@H]1CN([C@H](C)CO)C(=O)c2cc(C3=CCCCC3)cnc2O[C@@H]1CN(C)Cc1ccccc1F	0.5	-8.9	3.8	-3.6	114.7*	-3.6
C[C@@H]1CN([C@H](C)CO)C(=O)c2cccc(NC(=O)C3CC3)c2O[C@H]1CN(C)Cc1ccc(C(=O)O)cc1	97.0*	-4.4	2.8	13.0	0.5	-5.1
Cc1ccc(-c2ccc3c(c2)O[C@H](CN(C)Cc2ccc(F)cc2)[C@H](C)CN([C@H](C)CO)S3(=O)=O)cc1	89.6*	-10.1	1.8	-19.9	-21.4	8.4
O=C(NCc1ccc(F)cc1)[C@@H]1[C@@H](CO)[C@@H]2Cn3c(cccc3=O)[C@H]1N2C(=O)Cc1ccccn1	1.5	-1.6	4.9	nt	1.0	-3.1
CNc1ccc(C=C2C=Cc3ccccc32)cc1	nt	-3.6	-19.5*	3.3	-2.6	0.8
COc1ccc(CN(C)C[C@H]2Oc3c(NS(=O)(=O)c4cn(C)cn4)cccc3C(=O)N([C@H](C)CO)C[C@H]2C)cc1	-1.1	-13.2	4.3	3.5	6.4	-3.1
C#CC(=O)N(c1ccc(OC)cc1OC)C(C(=O)NC1CCCC1)c1cccs1 (stereo not drawn)	nt	-2.6	-12.4	94.5*	-366.4	-1.6
CC(=Cc1ccccc1)C=C1SC(=S)N(CCCC(=O)Nc2ccc(C(=O)O)c(O)c2)C1=O	-2.7	-3.6	-45.1	-7.6	3.5	60.2*
Cc1nc2c(C#N)c[nH]n2c(=O)c1Cc1ccccc1	0.3	-3.9	-22.0*	-6.3	14.5	-1.3
FC(F)(F)c1ccnc(Sc2n[nH]c(C(F)(F)F)n2)c1	nt	-2.9	-24.8*	-1.0	-8.5	-1.0
Cc1cccc(S(=O)(=O)N2C[C@@H](O)COC[C@@H]3O[C@H](CC(=O)NCc4ccc5c(c4)OCO5)CC[C@H]32)c1	3.6	3.8	-3.3	1.8	-10.6	-4.3
CC(C)C#Cc1ccc([C@@H]2[C@H](CO)N3C(=O)CN(C(=O)NC4CCCC4)C[C@@H]23)cc1	nt	-38.4	-0.9	107.1*	nt	25.2*
COc1ccc(S(=O)(=O)Nc2ccc3c(c2)C(=O)N([C@H](C)CO)C[C@@H](C)[C@@H](CN(C)Cc2ccc(C(F)(F)F)cc2)OCCCC[C@H](C)O3)cc1	1.5	14.9	-0.7	4.3	nt	17.5*
COc1cccc(N2CCN(C(=O)c3ccc4nc[nH]c4c3)CC2)c1	-2.8	-2.0	2.6	nt	nt	-0.6
SMILES	Cneo AK release	S100A4 inh HTS	Ecoli rRNA inh	PGC1a acetyl inh	C2C12 statin	SIRT5 block
O=[N+]([O-])c1ccc(NN=Cc2ccc(O)cc2O)nc1	-0.1	-3.8	-21.7*	7.8	7.5	nt
COc1ccc(C[C@@H]2CCc3cnnn3COC[C@H](C)NC2=O)cc1	nt	nt	4.0	nt	nt	nt
O=C(NC1CCCc2c1cnn2-c1ccc(F)cc1F)c1ccccc1N1CCOCC1 (stereo not drawn)	0.5	-5.4	-29.4*	2.5	-6.0	-0.1
Cc1[nH]nc(-c2ccc(O)cc2O)c1Oc1ccccc1	2.4	-6.7	-12.9*	-13.2	6.1	-1.3
C/C(=N/Nc1ncc(Br)cn1)c1ccc(Br)cc1	-3.1	-1.0	0.1	-1.8	-24.4	-1.0
COc1ccc2cc3cc(C(=O)N4CCCCC4C)oc3nc2c1 (stereo not drawn)	-3.9	1.8	-18.1	38.3	-55.5	17.9*
COc1ccc2c3c(n(C)c2c1)[C@@H](CO)N(CC1CC1)CC31CN(C(=O)c2ccc(F)cc2)C1	nt	nt	-5.1	-6.8	nt	nt
COc1ccccc1S(=O)(=O)N[C@@H]1CC[C@@H](CCNC(=O)C2CCCCC2)O[C@H]1CO	0.0	-4.8	-0.9	1.5	-3.2	3.9
C[C@H](CO)N1C[C@H](C)[C@@H](CN(C)Cc2cncnc2)Oc2cc(-c3cncnc3)ccc2S1(=O)=O	-2.0	13.9	-3.1	6.0	-18.0	-1.4
O=C(Nc1cc(S(=O)(=O)N2CCOCC2)ccc1N1CCOCC1)c1ccccc1[N+](=O)[O-]	-1.5	-6.3	6.0	-1.0	-13.9	-1.1
COCC(=O)Nc1ccc2c(c1)C(=O)N(C)C[C@@H](OC)[C@H](C)CN(C(=O)C1CCCC1)[C@H](C)CO2	-0.9	-9.2	1.1	-0.1	-3.1	-1.8
COc1ccc(CN2[C@@H]3CN(C(=O)Nc4ccc(F)cc4)c4ccccc4[C@@H]3[C@@H]2CO)cc1	-0.3	-4.3	-6.9	-0.2	-7.4	-1.4
COc1ccc(S(=O)(=O)Nc2ccc3c(c2)C(=O)N([C@@H](C)CO)C[C@@H](C)[C@H](CN(C)Cc2ccc(C(F)(F)F)cc2)OCCCC[C@H](C)O3)cc1	12.4	30.1	2.4	-3.5	nt	6.8
C[C@H](CO)N1C[C@H](C)[C@H](CN(C)C(=O)Nc2ccc(C(F)(F)F)cc2)OCCCC[C@H](C)Oc2ccc(NC(=O)c3ccccc3)cc2C1=O	1.0	1.3	2.2	nt	112.1*	-1.6
CSc1sc(C(=O)Nc2ccc(F)cc2F)c2c1C=CCC2	-0.1	-8.0	-26.4*	0.8	nt	-5.9
COc1ccc2c3c([nH]c2c1)[C@@H](CO)N(C(=O)NC(C)C)CC31CN(C(=O)c2cccnc2)C1	nt	-20.4	-2.7	-1.3	nt	1.7
